Our source for the Cmax, Radiolabel recovery and AUCt values is ChEMBL document CHEMBL3525963, “Tissue distribution and elimination of [14C]apixaban in rats” (Drug Metab Dispos, 2011).

Holding throughout (design): dose 5 mg/kg, dosed compound name [14C]-apixaban, route oral
Conditions in all cases: in vivo

The test system of data set [1] is Blood. Briefly: Cmax in female Sprague-Dawley rat blood at 5 mg/kg, po administered as single dose. It is filed as ADME, organism-based. The method in brief: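 Fasted male, female or pregnant SD rats received a single oral gavage of 5 mg/kg (100 μCi/kg) in 0.5% Tween 80/Labrafil. One rat was killed per time point, up to 168 h (48 h for pregnant). Blood was collected into K3EDTA. Blood radioactivity came from autoradiogram or LSC data, and Cmax was taken from the concentration-time profile.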

Data set [2] relates to Rattus norvegicus. Nature of the data set: Biodistribution in fetal brain of pregnant Sprague-Dawley rat at 5 mg/kg, po administered as single dose measured after 4 hrs. It is filed as ADME, organism-based. The method in brief: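 Pregnant SD rats received a single oral gavage of [14C]apixaban at 5 mg/kg (100 μCi/kg; 1.0 mg/mL, 20 μCi/mL in 0.5% Tween 80/Labrafil) after fasting, one dam per time point. Frozen carcasses were cut into 40 µm sagittal sections and read by phosphor-imaging QWBA against [14C]glucose standards. Fetal tissue radioactivity is reported as µg eq/g, with LLOQ 0.037 µg eq/g.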

For data set [3], the system named is Spleen. Nature of the data set: Biodistribution in pregnant Sprague-Dawley rat spleen at 5 mg/kg, po administered as single dose measured after 24 hrs. It is filed as ADME, organism-based.
Data set [4] deals with Muscle tissue. Nature of the data set: Biodistribution in female Sprague-Dawley rat muscle at 5 mg/kg, po administered as single dose measured after 24 hrs. It is filed as ADME, organism-based. The essentials: (§1)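 Quantitative whole-body autoradiography was run after a single 5 mg/kg (100 μCi/kg) oral gavage to fasted female or pregnant SD rats, one rat per time point. Carcasses were frozen in hexane/dry ice, and 40 µm sagittal sections were dried at −20°C for at least 48 h. Sections were exposed to a phosphor plate alongside [14C]glucose standards (0.001–6.5 µCi/g). Results are µg eq/g, with LLOQ 0.037 µg eq/g.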

Data set [5] deals with Rattus norvegicus. Briefly: Biodistribution in fetal liver of pregnant Sprague-Dawley rat at 5 mg/kg, po administered as single dose measured after 4 hrs. Format: ADME, organism-based. The method in brief:
(§2)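 Pregnant rats, 270-319 g and fasted overnight, received [14C]apixaban by oral gavage at 100 μCi/kg in 0.5% Tween 80/Labrafil. One dam per time point was euthanized and frozen in hexane/dry ice. Fetal tissue radioactivity was measured by QWBA on 40 µm sagittal sections calibrated with [14C]glucose standards. Values are in µg eq/g, with LLOQ 0.037 μg eq/g.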

Data set [6] concerns Thymus. Nature of the data set: Biodistribution in female Sprague-Dawley rat thymus at 5 mg/kg, po administered as single dose measured after 24 hrs. It is filed as ADME, organism-based. The essentials:
as §1

In data set [7] the test system is Blood. Nature of the data set: AUC (0 to t) in pregnant Sprague-Dawley rat blood at 5 mg/kg, po administered as single dose. Format: ADME, organism-based.
Data set [8] relates to Muscle tissue. Nature of the data set: Biodistribution in pregnant Sprague-Dawley rat muscle at 5 mg/kg, po administered as single dose measured after 48 hrs. Format: ADME, organism-based. The method in brief:
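Pregnant SD rats (270-319 g) were fasted overnight and given one oral gavage of 5 mg/kg (100 μCi/kg) in 0.5% Tween 80 in Labrafil. One rat was euthanized per time point (0.5, 1, 4, 8, 24, 48 h) and the carcass frozen. 40 µm sagittal sections were phosphor-imaged against [14C]glucose standards and results reported as µg eq/g; LLOQ 0.037 µg eq/g.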

In data set [9] the test system is Blood. Briefly: Biodistribution in female Sprague-Dawley rat blood at 5 mg/kg, po administered as single dose measured after 24 hrs. It is filed as ADME, organism-based. The essentials: as §1
For data set [10], the system named is Pancreas. Nature of the data set: Biodistribution in pregnant Sprague-Dawley rat pancreas at 5 mg/kg, po administered as single dose measured after 1 hr. It is filed as ADME, organism-based.
Data set [11] can be described thus: Drug level in lactating Sprague-Dawley rat milk at 5 mg/kg, po administered as single dose after 2 hrs. It is filed as ADME, organism-based.
Data set [12] relates to Rattus norvegicus. Nature of the data set: Biodistribution in male Sprague-Dawley rat brown fat at 5 mg/kg, po administered as single dose measured after 0.5 hrs. It is filed as ADME, organism-based, Brown adipose tissue. The method in brief:
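Fasted male rats, 225-252 g, received [14C]apixaban by single oral gavage at 100 μCi/kg in 0.5% Tween 80/Labrafil. One rat was killed per time point and the carcass frozen. Tissue radioactivity was quantified by QWBA (40 µm sagittal sections, phosphor plate, [14C]glucose calibration) as µg eq apixaban/g, with LLOQ 0.037 μg eq/g.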

Data set [13] deals with Lung. Nature of the data set: Biodistribution in female Sprague-Dawley rat lung at 5 mg/kg, po administered as single dose measured after 0.5 hrs. Format: ADME, organism-based. The method in brief:
(§3)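 [¹⁴C]Apixaban given by oral gavage at 5 mg/kg (100 μCi/kg) in 0.5% Tween 80 in Labrafil (1.0 mg/mL dosing solution) to rats fasted overnight through 4 h post-dose. One rat per time point; carcass frozen in hexane/dry ice. Quantitative whole-body autoradiography used 40 µm sagittal sections and a phosphor imaging plate calibrated with [¹⁴C]glucose standards (0.001–6.5 μCi/g). Read-out in µg eq apixaban/g; LLOQ 0.037 μg eq/g.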

The subject of data set [14] is Rattus norvegicus. Nature of the data set: Biodistribution in female Sprague-Dawley rat pituitary gland at 5 mg/kg, po administered as single dose measured after 72 hrs. Format: ADME, organism-based. The method in brief:
as §1

Data set [15] has as its system Rattus norvegicus. Nature of the data set: Biodistribution in fetal liver of pregnant Sprague-Dawley rat at 5 mg/kg, po administered as single dose measured after 1 hr. Format: ADME, organism-based. The method in brief:
as §2

Data set [16] has as its system Rattus norvegicus. Nature of the data set: Biodistribution in female Sprague-Dawley rat kidney cortex at 5 mg/kg, po administered as single dose measured after 4 hrs. It is filed as ADME, organism-based. The essentials:
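[14C]apixaban (20 μCi/mL in dosing solution) in 0.5% Tween 80 in Labrafil given by oral gavage to fasted female rats, 206-213 g, at 100 μCi/kg. One rat per time point was euthanized and snap-frozen. Sagittal 40 µm whole-body sections were read by QWBA phosphor imaging against [14C]glucose standards. Results are in µg eq apixaban/g, with LLOQ 0.037 μg eq/g.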

The subject of data set [17] is Spleen. Briefly: Biodistribution in female Sprague-Dawley rat spleen at 5 mg/kg, po administered as single dose measured after 0.5 hrs. Format: ADME, organism-based. The essentials:
as §3

Data set [18] has as its system Lung. Briefly: Biodistribution in male Sprague-Dawley rat lung at 5 mg/kg, po administered as single dose measured after 4 hrs. It is filed as ADME, organism-based. The essentials:
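[14C]apixaban (1.0 mg/mL, 20 μCi/mL) in 0.5% Tween 80 in Labrafil, given by oral gavage at 100 μCi/kg to male rats (225-252 g) fasted overnight through 4 h post-dose. One rat per time point. Carcasses frozen in hexane/dry ice and cut into 40 µm sagittal sections. QWBA read on phosphor plates against [14C]glucose standards, reported as µg eq/g. LLOQ 0.037 µg eq/g.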

Data set [19] deals with Rattus norvegicus. Briefly: Biodistribution in male Sprague-Dawley rat kidney cortex at 5 mg/kg, po administered as single dose measured after 72 hrs. Format: ADME, organism-based. The essentials:
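Fasted male SD rats (225-252 g) each received one oral gavage dose of [14C]apixaban, 5 mg/kg (100 μCi/kg), in 0.5% Tween 80/Labrafil vehicle. One rat was killed per time point, from 0.5 to 168 h. Frozen carcasses were cut into 40 µm sagittal whole-body sections and read by QWBA phosphor imaging against [14C]glucose calibrants. Results are in µg apixaban eq/g; BLQ <0.037 µg eq/g.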

In data set [20] the test system is Lung. Nature of the data set: Biodistribution in pregnant Sprague-Dawley rat lung at 5 mg/kg, po administered as single dose measured after 24 hrs. It is filed as ADME, organism-based.
Data set [21] relates to Brain. Nature of the data set: Biodistribution in pregnant Sprague-Dawley rat brain at 5 mg/kg, po administered as single dose measured after 0.5 hrs. Format: ADME, organism-based.

Turning to `COc1ccc(-n2nc(C(N)=O)c3c2C(=O)N(c2ccc(N4CCCC[14C]4=O)cc2)CC3)cc1`, in data set [1], the Cmax turned out to be 880 ngequiv/g. In addition, the Radiolabel recovery in data set [2] is recorded as 0.06 ugequiv/g; in data set [3], less than 0.037 ugequiv/g; in data set [4], “Not detected assumed BLQ”; in data set [5], 0.32 ugequiv/g; in data set [6], “Not detected assumed BLQ”; in data set [8] it was “Not detected assumed BLQ”. For the same molecule, the Radiolabel recovery entry was “Not detected assumed BLQ” in data set [9]; 0.75 ugequiv/g in data set [10]; 7.59 µg/mL in [11]; 0.46 ugequiv/g in data set [12]; 0.43 ugequiv/g in [13]; “Not detected assumed BLQ” in [14]. Further, the Radiolabel recovery in [15] is on record as 0.22 ugequiv/g; in data set [16], 1.21 ugequiv/g; in data set [17], 0.29 ugequiv/g; in data set [18] it was 0.64 ugequiv/g; in [19], “Not detected assumed BLQ”; in [20] it was less than 0.037 ugequiv/g. Moreover, the Radiolabel recovery in [21] is recorded as 0.05 ugequiv/g. Besides, the AUCt in [7] amounted to 6980 ngequiv.hr/g.
